# Assay results reported in ChEMBL document CHEMBL5724801, “EUbOPEN Chemogenomics Library - Multiplex” (2024).
# Several values for one entry are separate records, joined by “and”; a condition that tells them apart may be missing. Equal entries are not always repeated.
# Test system: U2OS
# Test: Multiplex assay against U2OS
# Type: toxicity, cell-based
# Details: human
# How it was run: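 Cells stained live at seeding with Hoechst33342, BioTracker Green Microtubule Cytoskeleton Dye, MitoTracker Red and Annexin V Alexa Fluor 680 were imaged on a CQ1 microscope at 37°C and 5% CO2 after compound addition. Their classification by CellPathfinder machine-learning gating ran from Hoechst high-intensity objects versus normal cells, to healthy, pyknosed or fragmented nuclei among normal cells, to mitotic or apoptotic among pyknosed cells. Tubulin, mitochondrial-mass and membrane-permeability phenotypes are per cents of healthy-nucleus cells.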
# [1] = 12 h, 1 µM, compound concentration 1 uM
# [2] = 12 h, 10 µM, compound concentration 10 uM
# [3] = 24 h, 1 µM, compound concentration 1 uM
# [4] = 24 h, 10 µM, compound concentration 10 uM
# [5] = 48 h, 1 µM, compound concentration 1 uM
# [6] = 48 h, 10 µM, compound concentration 10 uM
smiles,measurement,setting,value
COc1cc(N2CCN(C)CC2)ccc1Nc1nccc(-c2cn(C)c3cnccc23)n1,Population Apoptotic (%),[1],42.42% and 21.43%
same,Population Fragmented Nuclei (%),[1],1.36% and 2.74%
same,Population Healthy Nuclei (%),[1],89.7% and 78.08%
same,Population Hoechst High Intensity Objects (%),[1],0.27% and 0%
same,Population Membrane Permeable-Phenotype (%),[1],5.14% and 14.04%
same,Population Mitotic Cells (%),[1],57.58% and 78.57%
same,Population Normal (%),[1],99.73% and 100%
same,Population Pyknosed Nuclei (%),[1],8.94% and 19.18%
same,Population Tubulin-Different-Phenotype (%),[1],5.14% and 4.39%
same,Total Cell Count,[1],370 and 146
same,Population Apoptotic (%),[2],48.67% and 23.94%
same,Population Fragmented Nuclei (%),[2],6.32% and 4.8%
same,Population Healthy Nuclei (%),[2],61.21% and 38.4%
same,Population Hoechst High Intensity Objects (%),[2],0%
same,Population Membrane Permeable-Phenotype (%),[2],33.33% and 66.67%
same,Population Mitotic Cells (%),[2],51.33% and 76.06%
same,Population Normal (%),[2],100%
same,Population Pyknosed Nuclei (%),[2],32.47% and 56.8%
same,Population Tubulin-Different-Phenotype (%),[2],60.56% and 58.33%
same,Total Cell Count,[2],348 and 125
same,Population Apoptotic (%),[3],46.67% and 20.69%
same,Population Fragmented Nuclei (%),[3],0.88% and 3.53%
same,Population Healthy Nuclei (%),[3],89.18% and 79.41%
same,Population Hoechst High Intensity Objects (%),[3],0%
same,Population Membrane Permeable-Phenotype (%),[3],3.96% and 9.63%
same,Population Mitotic Cells (%),[3],53.33% and 79.31%
same,Population Normal (%),[3],100%
same,Population Pyknosed Nuclei (%),[3],9.93% and 17.06%
same,Population Tubulin-Different-Phenotype (%),[3],3.71% and 5.19%
same,Total Cell Count,[3],453 and 170
same,Population Apoptotic (%),[4],79.82% and 63.75%
same,Population Fragmented Nuclei (%),[4],10.27% and 17.39%
same,Population Healthy Nuclei (%),[4],55.29% and 24.64%
same,Population Hoechst High Intensity Objects (%),[4],0%
same,Population Membrane Permeable-Phenotype (%),[4],25.68% and 44.12%
same,Population Mitotic Cells (%),[4],20.18% and 36.25%
same,Population Normal (%),[4],100%
same,Population Pyknosed Nuclei (%),[4],34.44% and 57.97%
same,Population Tubulin-Different-Phenotype (%),[4],53.55% and 44.12%
same,Total Cell Count,[4],331 and 138
same,Population Apoptotic (%),[5],46.51% and 48.94%
same,Population Fragmented Nuclei (%),[5],1.87% and 5.31%
same,Population Healthy Nuclei (%),[5],87.42% and 75.51%
same,Population Hoechst High Intensity Objects (%),[5],0%
same,Population Membrane Permeable-Phenotype (%),[5],1.42% and 4.86%
same,Population Mitotic Cells (%),[5],53.49% and 51.06%
same,Population Normal (%),[5],100%
same,Population Pyknosed Nuclei (%),[5],10.71% and 19.18%
same,Population Tubulin-Different-Phenotype (%),[5],2.14% and 3.78%
same,Population Apoptotic (%),[6],82.73% and 95.65%
same,Population Fragmented Nuclei (%),[6],15.62% and 15.79%
same,Population Hoechst High Intensity Objects (%),[6],0%
same,Population Membrane Permeable-Phenotype (%),[6],15.15% and 25%
same,Population Normal (%),[6],100%
same,Population Pyknosed Nuclei (%),[6],30.14% and 69.17%
same,Population Tubulin-Different-Phenotype (%),[6],53.54% and 40%
same,Total Cell Count,[6],365 and 133
O=C(O)C(F)(F)F.O=C1NC(=O)/C(=C/c2c[nH]c(=O)c(-c3ccc(N4CCNCC4)nc3)c2)S1,Population Apoptotic (%),[1],42.86% and 38.46%
same,Population Fragmented Nuclei (%),[1],1.89% and 1.93%
same,Population Healthy Nuclei (%),[1],92.45% and 85.51%
same,Population Hoechst High Intensity Objects (%),[1],0%
same,Population Membrane Permeable-Phenotype (%),[1],0.29% and 4.52%
same,Population Mitochondria Different-Phenotype (%),[1],0.29% and 6.21%
same,Population Mitotic Cells (%),[1],57.14% and 61.54%
same,Population Normal (%),[1],100%
same,Population Pyknosed Nuclei (%),[1],5.66% and 12.56%
same,Population Tubulin-Different-Phenotype (%),[1],0.58% and 2.82%
same,Total Cell Count,[1],371 and 207
same,Population Apoptotic (%),[2],25% and 60%
same,Population Fragmented Nuclei (%),[2],1.57% and 2.75%
same,Population Healthy Nuclei (%),[2],90.03% and 86.26%
same,Population Hoechst High Intensity Objects (%),[2],0%
same,Population Membrane Permeable-Phenotype (%),[2],2.62% and 4.46%
same,Population Mitochondria Different-Phenotype (%),[2],0.29% and 5.73%
same,Population Mitotic Cells (%),[2],75% and 40%
same,Population Normal (%),[2],100%
same,Population Pyknosed Nuclei (%),[2],8.4% and 10.99%
same,Population Tubulin-Different-Phenotype (%),[2],1.17% and 1.27%
same,Total Cell Count,[2],381 and 182
same,Population Apoptotic (%),[3],38.46% and 27.27%
same,Population Fragmented Nuclei (%),[3],0.79% and 0.38%
same,Population Healthy Nuclei (%),[3],94.08% and 86.92%
same,Population Hoechst High Intensity Objects (%),[3],0%
same,Population Membrane Permeable-Phenotype (%),[3],0.42% and 3.98%
same,Population Mitochondria Different-Phenotype (%),[3],0.21% and 3.98%
same,Population Mitotic Cells (%),[3],61.54% and 72.73%
same,Population Normal (%),[3],100%
same,Population Pyknosed Nuclei (%),[3],5.13% and 12.69%
same,Population Tubulin-Different-Phenotype (%),[3],0.42% and 1.33%
same,Total Cell Count,[3],507 and 260
same,Population Apoptotic (%),[4],40.62% and 57.89%
same,Population Fragmented Nuclei (%),[4],2.9% and 4.85%
same,Population Healthy Nuclei (%),[4],90.91% and 86.78%
same,Population Hoechst High Intensity Objects (%),[4],0%
same,Population Membrane Permeable-Phenotype (%),[4],3.19% and 4.06%
same,Population Mitochondria Different-Phenotype (%),[4],0.21% and 4.57%
same,Population Mitotic Cells (%),[4],59.38% and 42.11%
same,Population Normal (%),[4],100%
same,Population Pyknosed Nuclei (%),[4],6.19% and 8.37%
same,Population Tubulin-Different-Phenotype (%),[4],1.49% and 0.51%
same,Total Cell Count,[4],517 and 227
same,Population Apoptotic (%),[5],51.47% and 41.86%
same,Population Fragmented Nuclei (%),[5],2% and 1.49%
same,Population Healthy Nuclei (%),[5],90.84% and 89.38%
same,Population Hoechst High Intensity Objects (%),[5],0%
same,Population Membrane Permeable-Phenotype (%),[5],0.93% and 3.09%
same,Population Mitochondria Different-Phenotype (%),[5],0.12% and 2.14%
same,Population Mitotic Cells (%),[5],48.53% and 58.14%
same,Population Normal (%),[5],100%
same,Population Pyknosed Nuclei (%),[5],7.16% and 9.13%
same,Population Tubulin-Different-Phenotype (%),[5],1.04% and 1.66%
same,Total Cell Count,[5],950 and 471
same,Population Apoptotic (%),[6],38.82% and 45.95%
same,Population Fragmented Nuclei (%),[6],2.93% and 2.98%
same,Population Healthy Nuclei (%),[6],88.48% and 87.84%
same,Population Hoechst High Intensity Objects (%),[6],0.1% and 0%
same,Population Membrane Permeable-Phenotype (%),[6],1.48% and 3.39%
same,Population Mitochondria Different-Phenotype (%),[6],0% and 1.98%
same,Population Mitotic Cells (%),[6],61.18% and 54.05%
same,Population Normal (%),[6],99.9% and 100%
same,Population Pyknosed Nuclei (%),[6],8.59% and 9.18%
same,Population Tubulin-Different-Phenotype (%),[6],0.68% and 1.69%
same,Total Cell Count,[6],991 and 403
O=C1NC(NC23CC4CC(CC(C4)C2)C3)=N/C1=C\c1ccc2ncsc2c1,Population Apoptotic (%),[1],51.02% and 44.83%
same,Population Fragmented Nuclei (%),[1],17.88% and 22.19%
same,Population Healthy Nuclei (%),[1],75% and 69.66%
same,Population Hoechst High Intensity Objects (%),[1],0.86% and 0%
same,Population Membrane Permeable-Phenotype (%),[1],0.97% and 3.63%
same,Population Mitochondria Different-Phenotype (%),[1],0% and 3.23%
same,Population Mitotic Cells (%),[1],48.98% and 55.17%
same,Population Normal (%),[1],99.14% and 100%
same,Population Pyknosed Nuclei (%),[1],7.12% and 8.15%
same,Population Tubulin-Different-Phenotype (%),[1],0.58% and 2.82%
same,Total Cell Count,[1],694 and 356
same,Population Apoptotic (%),[2],44.44% and 38.46%
same,Population Fragmented Nuclei (%),[2],64.07% and 81%
same,Population Healthy Nuclei (%),[2],21.59% and 11.58%
same,Population Membrane Permeable-Phenotype (%),[2],0.82% and 0%
same,Population Mitochondria Different-Phenotype (%),[2],0% and 1.41%
same,Population Mitotic Cells (%),[2],55.56% and 61.54%
same,Population Normal (%),[2],52.03% and 84.32%
same,Population Pyknosed Nuclei (%),[2],14.34% and 7.42%
same,Population Tubulin-Different-Phenotype (%),[2],0% and 1.41%
same,Total Cell Count,[2],1086 and 1454
same,Population Apoptotic (%),[3],50% and 44.68%
same,Population Fragmented Nuclei (%),[3],19.28% and 20.63%
same,Population Healthy Nuclei (%),[3],75.17% and 67.96%
same,Population Hoechst High Intensity Objects (%),[3],0.69% and 0%
same,Population Membrane Permeable-Phenotype (%),[3],1.48% and 2.86%
same,Population Mitochondria Different-Phenotype (%),[3],0.37% and 5.71%
same,Population Mitotic Cells (%),[3],50% and 55.32%
same,Population Normal (%),[3],99.31% and 100%
same,Population Pyknosed Nuclei (%),[3],5.55% and 11.41%
same,Population Tubulin-Different-Phenotype (%),[3],2.03% and 2.86%
same,Total Cell Count,[3],726 and 412
same,Population Apoptotic (%),[4],45.1% and 35.71%
same,Population Fragmented Nuclei (%),[4],58.49% and 84.85%
same,Population Healthy Nuclei (%),[4],17.9% and 8.37%
same,Population Membrane Permeable-Phenotype (%),[4],0%
same,Population Mitochondria Different-Phenotype (%),[4],0%
same,Population Mitotic Cells (%),[4],54.9% and 64.29%
same,Population Normal (%),[4],60.11% and 86.9%
same,Population Tubulin-Different-Phenotype (%),[4],0%
same,Total Cell Count,[4],1078 and 1664
same,Population Apoptotic (%),[5],50% and 51.75%
same,Population Fragmented Nuclei (%),[5],22.08% and 20.53%
same,Population Healthy Nuclei (%),[5],72.6% and 58%
same,Population Hoechst High Intensity Objects (%),[5],3.35% and 1.12%
same,Population Membrane Permeable-Phenotype (%),[5],1.27% and 2.27%
same,Population Mitochondria Different-Phenotype (%),[5],0.32% and 9.42%
same,Population Mitotic Cells (%),[5],50% and 48.25%
same,Population Normal (%),[5],96.65% and 98.88%
same,Population Tubulin-Different-Phenotype (%),[5],2.23% and 2.6%
same,Total Cell Count,[5],895 and 537
same,Population Apoptotic (%),[6],51.13% and 47.24%
same,Population Fragmented Nuclei (%),[6],58.82% and 85.02%
same,Population Healthy Nuclei (%),[6],12.73% and 6.82%
same,Population Hoechst High Intensity Objects (%),[6],31% and 15.76%
same,Population Membrane Permeable-Phenotype (%),[6],0% and 1.89%
same,Population Mitochondria Different-Phenotype (%),[6],0% and 0.94%
same,Population Mitotic Cells (%),[6],48.87% and 52.76%
same,Population Normal (%),[6],69% and 84.24%
same,Population Tubulin-Different-Phenotype (%),[6],0%
same,Total Cell Count,[6],1355 and 1846
